Assay outcomes: PubChem, several laboratories
A selection: hits, their analogues and other compounds. The true share with any hit is near 3.4%.
AHR activator = AHR activators, primary screen, cell-based, luminescence, luciferase reporter, human. AHR-responsive luciferase reporter cells. activation, % at 5 µM. 320,000 compounds, 2.5% hits; in the data active means activation above about 47%
A3G deaminase = APOBEC3G DNA deaminase inhibitors, primary screen, biochemical, fluorescence, single-stranded DNA substrate, uHTS; 330,000 compounds, 0.28% hits; inhibition, % at 20 µM; recombinant A3G, ssDNA deamination FAM/TAMRA fluorescence;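 active means inhibition of at least 40% at 20 µM, with no more than 30% in the related APOBEC3A deaminase screen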
PolyA inh = polyadenylation inhibitors in yeast reporter cells, primary screen, luminescence, S. cerevisiae; S. cerevisiae SKY197-pL101 polyadenylation reporter, beta-gal luminescence; efflux-impaired pdr1/pdr3 knockout yeast; score 100 = 6 SD above DMSO; activity score, % at 12 µM; 300,000 compounds, 0.02% hits; AID 1875, 2009;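 active means lowest replicate activity score at least 50, where 100 means six control SD above control mean; inconclusive means lowest score under 50 but half or more replicates reach 50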;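 further: yeast exposed to compound for 9 h at 30 °C; higher score means more reporter readthrough which indicates perturbed polyadenylation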
A3A deaminase = APOBEC3A ssDNA deaminase inhibitors, primary screen, selectivity assay for APOBEC3G inhibitor project, biochemical, FAM/TAMRA oligo cleavage fluorescence; recombinant A3A, FAM/TAMRA ssDNA deamination fluorescence; inhibition, % at 20 µM; 330,000 compounds, 0.41% hits; AID 493011, 2011;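 active means at least 40% inhibition at 20 µM here, with at most 30% in a related deaminase screen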
UCH37 DUB inh = inhibitors of human UCH37 deubiquitinase, primary screen, biochemical, Ub-AMC cleavage, fluorescence | purified proteasome/UCH37 | inhibition, % (concentration not given with the values) | 330,000 compounds, 0.33% hits | AID 588478, 2011;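 active means mean inhibition over replicate wells above about 20%, limit read from the data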
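Material: human UCH37 enzyme supplied as purified proteasome complex / Amount: 0.15 nM proteasome as dispensed / Buffer or medium: pH 7.4 Tris-HCl (50 mM) with ovalbumin, ATP-MgCl2, DTT / Times: preincubation 30 min, reaction 25 min, room temperature / Technique: AMC fluorescence from Ub-AMC cleavage, excitation 355 nm, emission 460 nm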
Arrestin-AP2 inh = inhibitors of beta-arrestin/AP2 binding, primary screen, biochemical, GPCR trafficking, flow cytometry | beta-arrestin 1 C-terminal peptide binding to AP2 beta2-adaptin appendage (human) | FITC-arrestin peptide / GST-AP2 beads; AP2 beta2 appendage carries R879A mutation | inhibition, % at 10 µM | 340,000 compounds, 0.31% hits | AID 504490, 2011;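 active means inhibition above a set limit, near 3 SD of compounds lacking own fluorescence, cut at about 54% in these data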
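System: GST-AP2 R879A glutathione beads; medium: PBS, Tween 20 0.05%, BSA 0.1%; reagent: fluorescein-tagged arrestin peptide at 50 nM final; schedule: pre-incubation 12 min, peptide binding 1 h, room temperature; detection: flow cytometry, FL1 (488/535 nm); read-out: inhibition as reduced fluorescein signal on beads, percent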
Arr AP2 CP1 = inhibitors of arrestin peptide binding to AP2, confirmation, biochemical, cherry pick 1, flow cytometry beads; shares compounds with Arrestin-AP2 inh; GST-AP2 beads, FITC arrestin peptide binding; GST-fused beta2-adaptin appendage, R879A mutant; inhibition, % at 10 µM; 1,300 compounds, 2% hits;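 active means inhibition above a set limit, roughly 3 SD of non-fluorescent compound noise, cut at about 38% in these data; inactive means inhibition at or below that limit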;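 further: loss of bead fluorescence from 50 nM FITC arrestin peptide bound to appendage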
Target sequence (P63010 whole entry, looked up, the tested form may be a part, one chain of several): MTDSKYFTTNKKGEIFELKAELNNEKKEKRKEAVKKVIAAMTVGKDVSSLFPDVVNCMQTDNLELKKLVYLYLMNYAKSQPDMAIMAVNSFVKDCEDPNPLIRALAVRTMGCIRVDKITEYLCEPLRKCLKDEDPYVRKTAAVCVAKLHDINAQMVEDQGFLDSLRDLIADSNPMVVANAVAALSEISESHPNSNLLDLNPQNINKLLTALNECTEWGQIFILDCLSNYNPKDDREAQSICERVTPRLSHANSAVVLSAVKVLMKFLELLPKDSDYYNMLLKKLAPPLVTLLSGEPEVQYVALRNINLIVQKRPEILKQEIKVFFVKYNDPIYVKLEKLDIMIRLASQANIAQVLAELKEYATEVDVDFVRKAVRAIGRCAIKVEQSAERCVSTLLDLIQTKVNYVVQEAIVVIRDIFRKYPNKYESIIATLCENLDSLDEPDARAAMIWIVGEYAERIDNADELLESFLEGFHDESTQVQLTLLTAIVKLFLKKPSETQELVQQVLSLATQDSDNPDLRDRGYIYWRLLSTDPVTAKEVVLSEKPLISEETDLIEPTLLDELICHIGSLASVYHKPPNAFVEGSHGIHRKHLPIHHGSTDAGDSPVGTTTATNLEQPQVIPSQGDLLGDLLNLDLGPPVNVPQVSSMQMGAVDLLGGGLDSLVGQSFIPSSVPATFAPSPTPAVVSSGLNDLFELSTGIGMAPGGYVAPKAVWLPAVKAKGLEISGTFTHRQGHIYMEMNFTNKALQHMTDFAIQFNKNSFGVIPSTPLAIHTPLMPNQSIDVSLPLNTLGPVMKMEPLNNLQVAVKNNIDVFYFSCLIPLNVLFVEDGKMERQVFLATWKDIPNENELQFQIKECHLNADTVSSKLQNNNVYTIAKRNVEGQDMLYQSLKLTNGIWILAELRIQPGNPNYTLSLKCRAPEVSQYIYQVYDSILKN
GST GSH counter = GST-fluorescein capture on glutathione beads, confirmation, artefact control for arrestin-AP2 inhibitor project, biochemical, cherry pick 1, flow cytometry; shares compounds with Arrestin-AP2 inh; GST-fluorescein binding to GSH beads, fluorescence, counter-screen; inhibition, % at 10 µM; 1,300 compounds, 2% hits; AID 588338, 2011;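 active means inhibition above 50%, about 3 SD of the inhibition seen with non-fluorescent compounds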;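 further: fluorescein maleimide labelled GST captured on 4 micron glutathione beads; higher means more loss of bead fluorescence from quenching or blocked binding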
Of the large screens only hits and unclear results are named; the others gave an inactive call (follow-up assays come after a bar, where shown).

Cc1ccccc1CC(=O)Nc1ccc2c(c1)CCC2	Arrestin-AP2 inh 60 | Arr AP2 CP1 inactive | GST GSH counter inactive
COc1ccc(C(C)=NNC(=O)CNC(=O)c2cccnc2)cc1	none (no result: AHR activator, A3G deaminase, PolyA inh, A3A deaminase, Arrestin-AP2 inh)
NC(=O)CSc1nc2c(c(=O)n1-c1ccccc1)C1(CCCCC1)Cc1ccccc1-2	Arrestin-AP2 inh 63 | Arr AP2 CP1 inactive | GST GSH counter inactive
Cc1cccc(OCC(=O)NCC(=O)NN=Cc2ccc([N+](=O)[O-])cc2)c1	none (no result: AHR activator, A3G deaminase, PolyA inh, A3A deaminase, Arrestin-AP2 inh)
Cc1ccc2nc(-c3ccc(SCC(=O)O)nc3)[nH]c2c1	none
C/C(C=NNC(=O)c1cc(C)oc1C)=C\c1ccccc1	none (no result: AHR activator, A3G deaminase, PolyA inh, A3A deaminase, Arrestin-AP2 inh)
CCOC(=O)Cn1c(=NC(=O)c2cccs2)sc2cc(C(=O)OC)ccc21	Arrestin-AP2 inh 106.4 | Arr AP2 CP1 inactive
Clc1ccc(-c2c[nH]c3ccccc23)nn1	none
Cc1ccc(C=NNC(=O)c2cc(C3CC3)nc3ccccc23)o1	none (no result: AHR activator, A3G deaminase, PolyA inh, A3A deaminase, Arrestin-AP2 inh)
Cc1c(C)c(C)c(CON=Cc2cccs2)c(C)c1C	none (no result: AHR activator, A3G deaminase, PolyA inh, A3A deaminase, Arrestin-AP2 inh)
COc1ccc(NC(=O)CCC(=O)N(Cc2ccc(OC)c(OC)c2)c2nccs2)c(OC)c1	Arrestin-AP2 inh 56.2 | Arr AP2 CP1 inactive | GST GSH counter inactive
COc1ccc(-c2noc(CN(C(=O)c3ccc4c(c3)OCO4)C(C)C)n2)cc1OC	Arrestin-AP2 inh 60 | Arr AP2 CP1 inactive | GST GSH counter inactive
CC1=CC(=NOS(=O)(=O)c2ccccc2)C(C)=CC1=O	none (no result: AHR activator, A3G deaminase, PolyA inh, A3A deaminase, Arrestin-AP2 inh)
CC(=NNC(=O)Cc1ccccc1)c1cccs1	none (no result: AHR activator, A3G deaminase, PolyA inh, A3A deaminase, Arrestin-AP2 inh)
CN(C)c1ncc(C2=C(Cl)C(=O)C(N3CCCC3)=C(Cl)C2=O)s1	Arrestin-AP2 inh 88 | Arr AP2 CP1 77 | GST GSH counter inactive
O=C1C(Cl)=C(N2CCCCC2)C(=O)C(Cl)=C1c1cnc(N2CCCCC2)s1	Arrestin-AP2 inh 98 (no result: AHR activator) | Arr AP2 CP1 68 | GST GSH counter inactive
O=C(COC(=O)c1ccc(F)cc1F)c1ccc[nH]1	Arrestin-AP2 inh 71.8 (no result: AHR activator, PolyA inh) | Arr AP2 CP1 inactive | GST GSH counter inactive
O=C(OC1CCOC1=O)c1cccc(S(=O)(=O)Nc2cccc(Cl)c2)c1 (stereo unspecified)	Arrestin-AP2 inh 62.7 | Arr AP2 CP1 inactive | GST GSH counter inactive
COC(=O)c1ccc(CN2CCC(n3nccc3NC(=O)C3CC3)CC2)cc1	none
CCCc1cc(C(=O)Nc2ccc(F)c(Cl)c2)no1	none
O=C1CCCC/C1=N\Nc1ccc(OCc2ccccc2)cc1	Arrestin-AP2 inh 98 (no result: UCH37 DUB inh) | Arr AP2 CP1 inactive | GST GSH counter inactive
O=[N+]([O-])c1ccc(CNc2cccc(Cl)c2)s1	Arrestin-AP2 inh 60.4 | Arr AP2 CP1 inactive | GST GSH counter inactive
Cc1nc2ccccc2c(=O)n1/N=C/c1ccco1	none (no result: UCH37 DUB inh)
O=C(NN=Cc1cn(-c2ccccc2)nc1-c1ccc2c(c1)OCCO2)c1ccncc1	none (no result: AHR activator, A3G deaminase, PolyA inh, A3A deaminase, Arrestin-AP2 inh)
Cc1cc2nc(-c3ccc(NC(=O)C(C)C)cc3)oc2cc1C	Arrestin-AP2 inh 60 (no result: UCH37 DUB inh) | Arr AP2 CP1 inactive | GST GSH counter inactive
CC(=NNC(=O)c1ccc(C)s1)c1cccnc1	none (no result: AHR activator, A3G deaminase, PolyA inh, A3A deaminase, Arrestin-AP2 inh)
